According to ChEMBL document CHEMBL1134286, “Novel erythromycin derivatives with aryl groups tethered to the C-6 position are potent protein synthesis inhibitors and active against multidrug-resistant respiratory pathogens” (J Med Chem, 2001):
Values after ≈ are worked out from the molar mass of the structure shown.

Assays:
Format in all cases: functional
Streptococcus pneumoniae [1] = experiment: Minimum inhibitory concentration against Streptococcus pneumoniae 5649 efflux
Summary of the method: (§1)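 MICs were determined by agar dilution following National Committee for Clinical Laboratory Standards recommendations. Values are in µg/mL.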

[2] = Minimum inhibitory concentration against Haemophilus influenzae DILL Amp-R; summary of the method: as §1
[3] = Minimum inhibitory concentration against Streptococcus pyogenes 930MLSB; summary of the method: as §1
Staphylococcus aureus [4] = experiment: Minimum inhibitory concentration against Staphylococcus aureus ATCC 6538PEry-S; conditions: ATCC 6538P; summary of the method: as §1
Staphylococcus aureus [5] = experiment: Minimum inhibitory concentration against Staphylococcus aureus A 5177 MLSB-i; summary of the method: as §1
Staphylococcus aureus [6] = experiment: Minimum inhibitory concentration against Staphylococcus aureus A 5278 MLSB-c; summary of the method: as §1
[7] = Minimum inhibitory concentration against Streptococcus pneumoniae 5737 MLSB; summary of the method: as §1
Streptococcus pneumoniae [8] = experiment: Minimum inhibitory concentration against Streptococcus pneumoniae ATCC 6303 Ery-S; summary of the method: as §1
[9] = Minimum inhibitory concentration against Streptococcus pyogenes PIU2548 efflux; summary of the method: as §1
[10] = Minimum inhibitory concentration against Streptococcus pyogenes EES 61 Ery-S; summary of the method: as §1

| Compound | MIC (Streptococcus pneumoniae [1]) [µg/mL] | MIC [2] [µg/mL] | MIC [3] [µg/mL] | MIC (Staphylococcus aureus [4]) [µg/mL] | MIC (Staphylococcus aureus [5]) [µg/mL] | MIC (Staphylococcus aureus [6]) [µg/mL] | MIC [7] [µg/mL] | MIC (Streptococcus pneumoniae [8]) [µg/mL] | MIC [9] [µg/mL] | MIC [10] [µg/mL] |
| --- | --- | --- | --- | --- | --- | --- | --- | --- | --- | --- |
| CC[C@H]1OC(=O)[C@H](C)C(=O)[C@H](C)[C@@H](O[C@@H]2O[C@H](C)C[C@H](N(C)C)[C@H]2O)[C@](C)(OCCCc2ccccc2)C[C@@H](C)C(=O)[C@H](C)[C@@H](O)[C@]1(C)O | 1 (≈ 1.45 µM) | > 64 | 64 (≈ 92.5 µM) | 6.2 (≈ 8.96 µM) | 6.2 (≈ 8.96 µM) | > 100 | 32 (≈ 46.2 µM) | 1 (≈ 1.45 µM) | 4 (≈ 5.78 µM) | 0.5 (≈ 0.723 µM) |
| CC[C@H]1OC(=O)[C@H](C)C(=O)[C@H](C)[C@@H](O[C@@H]2O[C@H](C)C[C@H](N(C)C)[C@H]2O)[C@](C)(OC/C=C/c2ccc3nnccc3c2)C[C@@H](C)C(=O)[C@H](C)[C@H]2NC(=O)O[C@@]21C | 0.5 (≈ 0.652 µM) | 2 (≈ 2.61 µM) | 4 (≈ 5.22 µM) | 0.05 (≈ 0.0652 µM) | 0.05 (≈ 0.0652 µM) | > 100 | 1 (≈ 1.3 µM) | 0.015 (≈ 0.0196 µM) | 0.5 (≈ 0.652 µM) | 0.03 (≈ 0.0391 µM) |
| CC[C@H]1OC(=O)[C@H](C)C(=O)[C@H](C)[C@@H](O[C@@H]2O[C@H](C)C[C@H](N(C)C)[C@H]2O)[C@](C)(OCCNCc2ccncc2)C[C@@H](C)C(=O)[C@H](C)[C@@H](O)[C@]1(C)O | 2 (≈ 2.83 µM) | 32 (≈ 45.2 µM) | > 100 | 6.2 (≈ 8.76 µM) | 3.1 (≈ 4.38 µM) | > 100 | > 128 | 0.25 (≈ 0.353 µM) | 1.56 (≈ 2.2 µM) | 0.39 (≈ 0.551 µM) |
| CC[C@H]1OC(=O)[C@H](C)C(=O)[C@H](C)[C@@H](O[C@@H]2O[C@H](C)C[C@H](N(C)C)[C@H]2O)[C@](C)(OCCNCc2ccccc2)C[C@@H](C)C(=O)[C@H](C)[C@@H](O)[C@]1(C)O | 4 (≈ 5.66 µM) | 16 (≈ 22.6 µM) | > 64 | 3.1 (≈ 4.39 µM) | 1.56 (≈ 2.21 µM) | > 100 | > 64 | 0.25 (≈ 0.354 µM) | 4 (≈ 5.66 µM) | 0.5 (≈ 0.707 µM) |
| CC[C@H]1OC(=O)[C@H](C)C(=O)[C@H](C)[C@@H](O[C@@H]2O[C@H](C)C[C@H](N(C)C)[C@H]2O)[C@](C)(OC/C=C/c2cnc3nccnc3c2)C[C@@H](C)C(=O)[C@H](C)[C@H]2NC(=O)O[C@@]21C | 2 (≈ 2.6 µM) | 4 (≈ 5.21 µM) | 4 (≈ 5.21 µM) | 0.2 (≈ 0.26 µM) | 0.2 (≈ 0.26 µM) | > 100 | 1 (≈ 1.3 µM) | 0.015 (≈ 0.0195 µM) | 2 (≈ 2.6 µM) | 0.015 (≈ 0.0195 µM) |
| C=CCO[C@]1(C)C[C@@H](C)C(=O)[C@H](C)[C@H]2N(CCN(C)C)C(=O)O[C@]2(C)[C@@H](CC)OC(=O)[C@H](C)C(=O)[C@H](C)[C@H]1O[C@@H]1O[C@H](C)C[C@H](N(C)C)[C@H]1O | 2 (≈ 2.82 µM) | 64 (≈ 90.2 µM) | > 128 | 6.2 (≈ 8.73 µM) | 6.2 (≈ 8.73 µM) | > 100 | > 128 | 1 (≈ 1.41 µM) | 4 (≈ 5.63 µM) | 0.5 (≈ 0.704 µM) |
| CC[C@H]1OC(=O)[C@H](C)C(=O)[C@H](C)[C@@H](O[C@@H]2O[C@H](C)C[C@H](N(C)C)[C@H]2O)[C@](C)(OC/C=C/c2ccc3cccnc3c2)C[C@@H](C)C(=O)[C@H](C)[C@H]2NC(=O)O[C@@]21C | 0.5 (≈ 0.653 µM) | 4 (≈ 5.22 µM) | > 128 | 0.05 (≈ 0.0653 µM) | 0.05 (≈ 0.0653 µM) | > 100 | 4 (≈ 5.22 µM) | 0.03 (≈ 0.0392 µM) | 1 (≈ 1.31 µM) | 0.03 (≈ 0.0392 µM) |
| CC[C@H]1OC(=O)[C@H](C)C(=O)[C@H](C)[C@@H](O[C@@H]2O[C@H](C)C[C@H](N(C)C)[C@H]2O)[C@](C)(OC/C=C/c2ccc3ccccc3c2)C[C@@H](C)C(=O)[C@H](C)[C@H]2NC(=O)O[C@@]21C | 1 (≈ 1.31 µM) | 16 (≈ 20.9 µM) | 16 (≈ 20.9 µM) | 0.1 (≈ 0.131 µM) | 0.1 (≈ 0.131 µM) | > 100 | > 128 | 0.015 (≈ 0.0196 µM) | 1 (≈ 1.31 µM) | 0.015 (≈ 0.0196 µM) |
| CC[C@H]1OC(=O)[C@H](C)C(=O)[C@H](C)[C@@H](O[C@@H]2O[C@H](C)C[C@H](N(C)C)[C@H]2O)[C@](C)(OCCNCCCCc2ccccc2)C[C@@H](C)C(=O)[C@H](C)[C@H]2NC(=O)O[C@@]21C | 2 (≈ 2.58 µM) | 4 (≈ 5.17 µM) | > 128 | 0.39 (≈ 0.504 µM) | 0.2 (≈ 0.258 µM) | > 100 | 16 (≈ 20.7 µM) | 0.03 (≈ 0.0388 µM) | 2 (≈ 2.58 µM) | 0.125 (≈ 0.161 µM) |
| CC[C@H]1OC(=O)[C@H](C)C(=O)[C@H](C)[C@@H](O[C@@H]2O[C@H](C)C[C@H](N(C)C)[C@H]2O)[C@](C)(OC/C=C/c2cccc3ncccc23)C[C@@H](C)C(=O)[C@H](C)[C@H]2NC(=O)O[C@@]21C | 0.25 (≈ 0.326 µM) | 8 (≈ 10.4 µM) | > 128 | 0.1 (≈ 0.131 µM) | 0.1 (≈ 0.131 µM) | > 100 | 2 (≈ 2.61 µM) | 0.03 (≈ 0.0392 µM) | 0.25 (≈ 0.326 µM) | 0.03 (≈ 0.0392 µM) |
